# Experimental data published in ChEMBL document CHEMBL4229499, “Development of novel silanol-based human pregnane X receptor (PXR) agonists with improved receptor selectivity” (Bioorg Med Chem, 2018).
# Key:
# [1] = biological target: T1, Nuclear receptor ROR-gamma (Homo sapiens, UniProt P51449); assay: Inhibition of human RORgamma1 expressed in HEK293 cells after 24 hrs by luciferase reporter gene assay; format: cell-based
# T1 sequence (P51449 whole entry): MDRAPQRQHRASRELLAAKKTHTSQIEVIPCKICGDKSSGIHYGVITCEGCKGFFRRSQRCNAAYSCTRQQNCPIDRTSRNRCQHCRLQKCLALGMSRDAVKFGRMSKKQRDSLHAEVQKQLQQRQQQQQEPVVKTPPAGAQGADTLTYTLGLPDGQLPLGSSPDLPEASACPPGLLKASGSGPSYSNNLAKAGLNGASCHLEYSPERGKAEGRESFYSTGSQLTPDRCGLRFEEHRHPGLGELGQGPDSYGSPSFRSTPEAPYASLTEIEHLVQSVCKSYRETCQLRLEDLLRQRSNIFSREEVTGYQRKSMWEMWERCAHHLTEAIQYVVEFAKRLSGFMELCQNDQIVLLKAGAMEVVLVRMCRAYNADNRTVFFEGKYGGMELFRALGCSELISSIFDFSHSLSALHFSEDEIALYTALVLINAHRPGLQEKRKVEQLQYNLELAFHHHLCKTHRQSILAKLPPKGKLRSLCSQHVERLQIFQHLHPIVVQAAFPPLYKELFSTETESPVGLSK
# [2] = Octanol/water partition co-efficient, log P of the compound by HPLC method; format: physicochemical
# [3] = biological target: T2, Nuclear receptor subfamily 1 group I member 2 (Homo sapiens, UniProt O75469); assay: Agonist activity at VP16-fused human PXR expressed in HEK293 cells after 24 hrs by luciferase reporter gene assay; format: cell-based
# T2 sequence (O75469 whole entry): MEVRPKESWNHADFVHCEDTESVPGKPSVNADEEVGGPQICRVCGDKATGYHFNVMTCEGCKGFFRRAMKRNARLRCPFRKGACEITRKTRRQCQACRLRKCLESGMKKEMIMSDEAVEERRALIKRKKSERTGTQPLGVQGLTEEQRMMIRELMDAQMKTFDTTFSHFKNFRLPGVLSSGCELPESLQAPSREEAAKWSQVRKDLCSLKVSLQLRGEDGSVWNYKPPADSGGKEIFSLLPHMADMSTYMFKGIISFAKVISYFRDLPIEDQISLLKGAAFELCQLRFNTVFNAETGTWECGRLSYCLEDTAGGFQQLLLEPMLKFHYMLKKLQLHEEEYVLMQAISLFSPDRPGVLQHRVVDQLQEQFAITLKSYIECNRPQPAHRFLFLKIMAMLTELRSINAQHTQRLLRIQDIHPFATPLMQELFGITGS
# Method in brief: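 HEK293 cells grown in DMEM with 5% FBS and penicillin/streptomycin at 37 °C, 5% CO₂. Seeded at 20% confluence 24 h before calcium-phosphate co-transfection with 150 ng receptor expression plasmid (PXR as a VP16 fusion), 500 ng luciferase reporter and 10 ng β-gal vector. Luciferase was normalized to β-galactosidase, in triplicate transfections.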
# [4] = biological target: T3, Nuclear receptor ROR-alpha (Homo sapiens, UniProt P35398); assay: Inhibition of human RORalpha1 expressed in HEK293 cells after 24 hrs by luciferase reporter gene assay; format: cell-based
# T3 sequence (P35398 whole entry): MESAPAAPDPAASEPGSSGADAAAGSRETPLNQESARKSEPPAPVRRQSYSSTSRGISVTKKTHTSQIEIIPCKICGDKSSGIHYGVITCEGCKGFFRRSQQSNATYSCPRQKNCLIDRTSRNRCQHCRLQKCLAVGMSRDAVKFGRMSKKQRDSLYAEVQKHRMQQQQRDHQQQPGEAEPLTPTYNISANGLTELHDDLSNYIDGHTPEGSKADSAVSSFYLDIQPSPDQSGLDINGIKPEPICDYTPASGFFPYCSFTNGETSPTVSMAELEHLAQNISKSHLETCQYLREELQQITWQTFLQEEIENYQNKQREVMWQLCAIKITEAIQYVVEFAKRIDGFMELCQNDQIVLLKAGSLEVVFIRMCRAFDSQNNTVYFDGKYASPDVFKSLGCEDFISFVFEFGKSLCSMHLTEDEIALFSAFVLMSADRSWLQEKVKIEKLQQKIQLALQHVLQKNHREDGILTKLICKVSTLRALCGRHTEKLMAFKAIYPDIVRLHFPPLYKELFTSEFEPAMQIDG
# [5] = biological target: T4, Nuclear receptor ROR-gamma (Homo sapiens) (UniProt P51449); assay: Agonist activity at human RORgamma1 expressed in HEK293 cells after 24 hrs by luciferase reporter gene assay; format: cell-based
# T4 sequence (whole entry): T1 sequence (P51449 whole entry)
# [6] = biological target: T5, Nuclear receptor ROR-alpha (Homo sapiens) (UniProt P35398); assay: Agonist activity at human RORalpha1 expressed in HEK293 cells after 24 hrs by luciferase reporter gene assay; format: cell-based
# T5 sequence (whole entry): T3 sequence (P35398 whole entry)
smiles,measurement,setting,value
CCN(c1ccc([Si](C)(C)O)cc1)S(=O)(=O)c1ccccc1,IC50,[1]; read-out: IC50,> 30 µM
same,logP,[2],3.2
same,EC50,[3]; read-out: EC50,1.9 µM
same,IC50,[4]; read-out: IC50,> 30 µM
C[Si](C)(O)c1ccc(NS(=O)(=O)c2ccccc2)cc1,IC50,[1]; hek293,Not Active
same,logP,[2],2.22
same,EC50,[3]; read-out: EC50,2.4 µM
same,IC50,[4]; hek293,Not Active
CN(c1ccc([Si](C)(C)O)cc1)S(=O)(=O)c1ccccc1,Activity,[5],54%
same,logP,[2],2.9
same,Activity,[6],53%
same,EC50,[3]; read-out: EC50,3.4 µM
C[Si](C)(O)c1ccc(N(CC(F)(F)F)S(=O)(=O)c2ccccc2)cc1,IC50,[1]; read-out: IC50,11 µM
same,EC50,[3]; read-out: EC50,0.63 µM
same,IC50,[4]; read-out: IC50,> 30 µM
O=C(O)c1ccc(N(CC(F)(F)F)S(=O)(=O)c2ccccc2)cc1,IC50,[1]; hek293,Not Active
same,EC50,[3]; hek293,Not Active
same,IC50,[4]; hek293,Not Active
C[Si](C)(O)c1ccc(N(CCc2ccccc2)S(=O)(=O)c2ccccc2)cc1,IC50,[1]; read-out: IC50,> 30 µM
same,logP,[2],4.32
same,EC50,[3]; read-out: EC50,14 µM
same,IC50,[4]; read-out: IC50,> 30 µM
C[Si](C)(O)c1ccc(N(Cc2ccccc2)S(=O)(=O)c2ccccc2)cc1,IC50,[1]; read-out: IC50,> 30 µM
same,logP,[2],3.92
same,EC50,[3]; read-out: EC50,3.2 µM
same,IC50,[4]; read-out: IC50,> 30 µM
COC(=O)CN(c1ccc(C(C)(C)O)cc1)S(=O)(=O)c1ccccc1,IC50,[1]; read-out: IC50,> 30 µM
same,logP,[2],2.35
same,EC50,[3]; hek293,Not Active
same,IC50,[4]; hek293,Not Active
CC(C)(O)c1ccc(N(CC(F)(F)F)S(=O)(=O)c2ccccc2)cc1,IC50,[1]; read-out: IC50,> 30 µM
same,EC50,[3]; hek293,Not Active
same,IC50,[4]; hek293,Not Active
CCCCN(c1ccc([Si](C)(C)O)cc1)S(=O)(=O)c1ccccc1,IC50,[1]; read-out: IC50,> 30 µM
same,logP,[2],4.05
same,EC50,[3]; read-out: EC50,6.5 µM
same,IC50,[4]; read-out: IC50,> 30 µM
COC(=O)CN(c1ccc([Si](C)(C)O)cc1)S(=O)(=O)c1ccccc1,IC50,[1]; hek293,Not Active
same,logP,[2],2.79
same,EC50,[3]; read-out: EC50,1.4 µM
same,IC50,[4]; hek293,Not Active
COCCN(c1ccc([Si](C)(C)O)cc1)S(=O)(=O)c1ccccc1,IC50,[1]; hek293,Not Active
same,logP,[2],2.81
same,EC50,[3]; read-out: EC50,4.2 µM
same,IC50,[4]; hek293,Not Active
